ChEMBL document CHEMBL3621164, “Discovery of Triazole CYP11B2 Inhibitors with in Vivo Activity in Rhesus Monkeys” (ACS Med Chem Lett, 2015)

Legend:
[1] = Plasma clearance in rhesus monkey at 2 mg/kg administered through gavage by LC-MS/MS method; type: ADME, organism-based, Macaca mulatta; conditions: po
[2] = molecular target: T1, Cytochrome P450 11B2, mitochondrial (Rattus norvegicus, UniProt P30099); test: Inhibition of rat CYP11B2 expressed in V79 cells assessed as aldosterone level after 3 hrs by HTRF assay in presence of 500 nM 11-deoxycorticosterone; type: cell-based; conditions: v79, 3 h
T1 sequence (P30099 whole entry): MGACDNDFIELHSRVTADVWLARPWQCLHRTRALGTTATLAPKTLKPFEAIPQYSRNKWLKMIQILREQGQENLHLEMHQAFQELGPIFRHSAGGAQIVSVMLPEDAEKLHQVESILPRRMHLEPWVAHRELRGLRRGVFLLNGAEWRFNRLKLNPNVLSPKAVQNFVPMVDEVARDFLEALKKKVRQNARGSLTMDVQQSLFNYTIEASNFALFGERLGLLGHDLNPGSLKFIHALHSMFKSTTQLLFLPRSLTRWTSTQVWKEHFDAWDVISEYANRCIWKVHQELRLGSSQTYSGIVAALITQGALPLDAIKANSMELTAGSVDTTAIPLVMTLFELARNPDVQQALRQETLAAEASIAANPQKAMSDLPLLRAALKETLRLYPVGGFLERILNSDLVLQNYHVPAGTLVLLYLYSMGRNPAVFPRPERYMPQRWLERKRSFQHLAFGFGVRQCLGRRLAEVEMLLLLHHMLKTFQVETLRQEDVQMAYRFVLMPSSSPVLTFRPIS

Rhesus monkey = test: Decrease in aldosterone level in rhesus monkey plasma at 1 mg/kg, iv by LC/MS method; type: functional; conditions: Macaca mulatta
Procedure, shortened: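 Plasma aldosterone and 11-deoxycortisol quantified by LC–MS at time points up to 180 min postdose; AUCs over that period calculated and compared with baseline.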

[3] = Intrinsic clearance in Sprague-Dawley rat liver microsomes by LC/MS method; type: ADME; conditions: read-out: CLH
[4] = Plasma clearance in Sprague-Dawley rat at 2 mg/kg, po administered through gavage by LC/MS/MS method; type: ADME, organism-based
Aromatase = molecular target: T2, Aromatase (Homo sapiens, UniProt P11511); test: Inhibition of human CYP19
T2 sequence (P11511 whole entry): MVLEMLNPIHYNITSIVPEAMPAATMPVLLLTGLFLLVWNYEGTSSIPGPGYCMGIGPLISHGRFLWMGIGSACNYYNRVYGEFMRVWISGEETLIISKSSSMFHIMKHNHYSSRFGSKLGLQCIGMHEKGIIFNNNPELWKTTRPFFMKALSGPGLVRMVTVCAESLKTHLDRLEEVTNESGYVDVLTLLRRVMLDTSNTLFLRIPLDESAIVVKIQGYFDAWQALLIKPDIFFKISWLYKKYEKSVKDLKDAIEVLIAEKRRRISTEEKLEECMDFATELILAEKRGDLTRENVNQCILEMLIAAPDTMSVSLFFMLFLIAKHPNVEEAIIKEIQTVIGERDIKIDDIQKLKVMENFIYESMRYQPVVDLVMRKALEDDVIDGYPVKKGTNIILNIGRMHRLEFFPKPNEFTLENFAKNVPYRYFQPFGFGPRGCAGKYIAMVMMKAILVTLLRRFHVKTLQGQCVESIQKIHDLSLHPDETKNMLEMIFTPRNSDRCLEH

CL/F [1]: 3 mL/min/kg
inhibition (INH) [2]: Active
CLint scaled [3]: < 20 mL/min/kg
CL/F [4]: 21 mL/min/kg
IC50 (Aromatase): > 30 µM
Structure (SMILES): Cc1nnc2n1-c1ccc(-c3cncc([C@](C)(O)C(F)(F)F)c3)cc1CC2
inhibition in vivo at 1 mg/kg (Rhesus monkey): 98%
